Screens from PubChem BioAssay.
An excerpt weighted towards active compounds, which were near 4% of everything screened.
Arr AP2 block: inhibitors of human beta-arrestin and AP2 interaction; FITC-arrestin peptide / GST-AP2 beads, flow cytometry; AP2 beta2 appendage carries R879A mutation; inhibition, % at 10 µM; 340,000 compounds, 0.31% hits; AID 504490;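 active = inhibition above a set limit, near 3 SD of compounds lacking own fluorescence, cut at about 54% in these data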
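test system = AP2 appendage R879A on GSH beads | buffer or medium = PBS plus Tween 20 (0.05%) and BSA (0.1%) | incubation = 12 min plus 1 h, RT | detection = bead flow cytometry, FITC channel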
hiPSC survival: hiPSC single-cell survival enhancement; ATPlite luminescence; 100% = ROCK inhibitor wells, 0% = DMSO; survival enhancement, % at 20 µM; 360,000 compounds, 0.044% hits; AID 602274; in the data active = survival enhancement above about 18%;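 also: cells exposed to compounds for 16 hours before the ATP read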
SENP1 FRET inh: blocks the human SENP1 SUMO protease catalytic domain; recombinant SENP1 catalytic domain, CyPet-SUMO1-YPet FRET cleavage; inhibition, % at 10 µM; 360,000 compounds, 0.21% hits; AID 624204;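 active = inhibition at least 30% at 10 µM, raw YFP signal under a set limit, fluorescence ratio 0.5 to 1.5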
Target sequence (Q9P0U3 419-644 limits assumed): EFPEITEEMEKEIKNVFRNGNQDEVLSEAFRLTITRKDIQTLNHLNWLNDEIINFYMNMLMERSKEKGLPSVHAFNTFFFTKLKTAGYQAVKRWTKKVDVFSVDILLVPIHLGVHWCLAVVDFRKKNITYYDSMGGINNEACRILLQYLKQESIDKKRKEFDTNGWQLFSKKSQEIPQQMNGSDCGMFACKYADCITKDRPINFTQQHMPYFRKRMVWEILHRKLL
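Compound: 10 µM single point, 0.5% DMSO; Test system: hSENP1 catalytic domain, recombinant; Timing: 50 min reaction at room temperature; Technique: FRET, CFP and YFP emission; Control set: no-enzyme wells low, DMSO-plus-enzyme wells high control.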
FAS TE block: FAS thioesterase (human) inhibition | P49327 | recombinant FAS-TE, OMFH fluorogenic substrate, fluorescence endpoint | inhibition, % at 15 µM | 360,000 compounds, 0.67% hits | AID 602261;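 active = compounds whose normalised, plate-corrected inhibition of enzyme fluorescence in the single-dose primary screen is 50% or more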
Cardio protect: myocardial damage modulation in H9c2 cells. H9c2 cardiomyocytes, H2O2 injury protection, ATPLite, 2 h. 360,000 compounds, 0.63% hits. protection from H2O2 cell death, % at 20 µM;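 active = compounds giving at least 50% protection of heart cells from peroxide-induced death in the single-dose screen, raw or plate-pattern-corrected value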
NR3A LBD binder: modulators (binders) of human NR3A ligand-binding domain | NR3A LBD differential scanning fluorimetry, Tm shift; 0% = protein alone, 100% = glycine-bound protein | Tm shift relative to glycine control, % at 25 µM | 340,000 compounds, 2.5% hits;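 active = melting temperature shift of at least 10% of the positive control shift, at one fixed dose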
Hits are given with their value; - = inactive; . = no result given; ! = a repeat was not active.

SMILES	Arr AP2 block	hiPSC survival	SENP1 FRET inh	FAS TE block	Cardio protect	NR3A LBD binder
COc1ccc(C(=O)Nc2ccc(-c3ccc(NC(=O)c4ccc(OC)cc4)c(OC)c3)cc2OC)cc1	-	-	-	-	-	28
CCCCCSc1nc(N2CCOCC2)c2c(c1C#N)CC(C)(C)OC2	-	-	-	-	-	23
C=CCn1c(N)c(C(=O)Nc2ccc(C)c(C)c2)c2nc3ccccc3nc21	-	-	-	-	-	24
COc1ccc(-c2nc(SCC(=O)Nc3nccs3)c(-c3ccc(Cl)cc3)[nH]2)cc1	-	-	-	-	-	15
COc1cc(NC(=O)Nc2nnc([C@H]3C[C@H](O)[C@@H](CO)O3)s2)cc(OC)c1OC	.	-	-	-	-	.
O=C(NCc1ccncc1)c1ccc(NS(=O)(=O)c2ccc(F)cc2)cc1	-	-	-	-	-	-
CCN(CC)c1ccc(S(=O)(=O)Nc2cc(Cl)ccc2Cl)cc1NC(=S)NC(=O)C1CCCC1	-	-	-	-	-	14.1
CC(C)Oc1ccc(C(=O)Nc2ccc(Cl)c(S(=O)(=O)Nc3ccc(Cl)cc3)c2)cc1	-	-	-	-	-	20
O=C(Nc1ccncc1)c1cncc(Br)c1	-	-	-	-	-	11
O=[N+]([O-])c1ccc(NN=Cc2cccc(O)c2)nc1	-	-	-	-	-	12
O=c1[nH]c2cccc(Cl)c2c2ccccc12	.	-	-	-	51	.
Cc1nn(-c2ccccc2)c(Cl)c1C(=O)NNC(=O)c1ccncc1	-	-	-	-	-	-
CCN(CC(=O)Nc1ccc(OC)cc1)C(=O)CCS(=O)(=O)c1ccc(C)cc1	-	-	-	-	-	-
COc1cc(/C=N/Nc2ccc([N+](=O)[O-])cn2)cc(OC)c1O	-	-	-	-	-	-
O=C(Nc1cccc(C(F)(F)F)c1)c1cccc(NS(=O)(=O)c2ccc(O)c(C(=O)O)c2)c1	-	-	-	-	-	32
COc1ccc(N(CC(=O)Nc2cccc(C(C)=O)c2)S(=O)(=O)c2ccc(NC(C)=O)cc2)cc1	-	-	-	-	73	-
Cc1[nH]c2ccccc2c1/C=N/Nc1nc(Nc2ccccc2)nc(N2CCOCC2)n1	-	-	-	-	60	-
CCNC(=O)N(CC)C[C@H]1N[C@@](Cc2ccccc2)(C(=O)OC)[C@H]2C(=O)N(C)C(=O)[C@@H]12	-	-	-	-	-	-
Cc1c(C)c2ccc(OCC(=O)NCCc3c[nH]c4ccccc34)cc2oc1=O	.	-	-	-	-	.
CCOc1cc(/C=C2/C(=O)ON=C2C)ccc1OCc1ccccc1	.	.	.	.	.	26
COc1ccc(-c2csc(NC(=O)CSc3nc4ccccc4c(=O)[nH]3)n2)cc1	-	-	-	-	-	21
Cc1c(C(=O)NCc2ccc3c(c2)OCO3)sc2nc(-c3ccccc3)cn12	-	-	-	-	-	-
OCc1cccc(-c2cnc3c(Nc4cccc(OC(F)(F)C(F)F)c4)nccn23)c1	.	-	-	-	-	.
Cc1ccc(N(CC(=O)Nc2ccc(-c3nc4ccc(C)cc4s3)cc2)S(C)(=O)=O)cc1	-	-	-	-	-	-
Cc1ccc(S(=O)(=O)N2C[C@H]3C(=O)C[C@@H](c4ccccc4)N(S(=O)(=O)c4ccc(C)cc4)[C@H]3C[C@H]2c2cccc(C)c2)cc1	.	-	-	-	-	.
SMILES	Arr AP2 block	hiPSC survival	SENP1 FRET inh	FAS TE block	Cardio protect	NR3A LBD binder
O=C1C=C(O)CC2(CCCCC2)C1	.	-	-	-	-	.
O=S(=O)(c1ccccc1)c1cnn2c(C(F)(F)F)cc(-c3ccccc3)nc12	-	-	-	-	-	-
O=C(NCc1ccccc1)c1sc(=S)n2c1[nH]c(=O)c1ccccc12	-	-	-	-	-	12
Cc1snc(S(=O)(=O)/C(C#N)=N/Nc2ccc(C(F)(F)F)cc2)c1C#N	-	-	-	-	-	24
O=C(Nc1cccc(-c2csc(Nc3ccc(Cl)cc3)n2)c1)c1cc([N+](=O)[O-])cc(C(F)(F)F)c1	-	-	-	-	-	20
COC(=O)CCCC[C@@H]1O[C@H](CCc2ccccc2)Cc2[nH]c(=S)[nH]c(=O)c21	.	-	-	-	.	.
CC(C)CN(CCNC(=O)c1cn(C)c2ccc(S(=O)(=O)N3CCCC3)cc2c1=O)CC(C)C	-	-	-	-	-	26
Cn1c(=O)c2cc(NC(=S)NCc3ccccc3F)ccc2n1Cc1cccc(C(F)(F)F)c1	.	-	-	-	-	.
COc1ccc(C(O)c2nc(-c3cccc(CO)c3)cs2)cc1 (configuration not stated)	.	-	-	-	-	.
CCn1c(/N=C/c2ccc(OC)cc2O)nc2ccccc21	-	-	-	-	-	-
CN1C(=O)[C@H]2[C@@H](c3ccc(C(F)(F)F)cc3)N[C@]3(CCCN(Cc4ccc(C(F)(F)F)cc4)C3=O)[C@H]2C1=O	.	-	-	-	-	.
CCOc1ccc(CNC(=S)N/N=C\c2ccc([N+](=O)[O-])cc2)cc1	-	-	-	-	-	24
C[C@@H]1CCCCO[C@H](CN(C)C(=O)c2ccccc2)[C@@H](C)CN([C@H](C)CO)C(=O)c2cc(NC(=O)c3ccncc3)ccc2O1	.	-	-	-	-	.
NC(CCc1ccccc1)c1csc(Nc2nncc3ccccc23)n1 (configuration not stated)	.	-	-	-	-	.
CC(=O)c1ccc(NC(=O)COc2ccccc2C(=O)Nc2ccccc2)cc1	-	-	-	-	-	15
OC(CN1CCN(c2ccccn2)CC1)Cn1c2ccc(Cl)cc2c2cc(Cl)ccc21 (configuration not stated)	-	-	-	-	-	19
COc1ccc(NC(=O)c2cc3ccc(O)cc3o/c2=N\O)cc1	-	-	-	-	-	36
COc1ccc(OC)c(C(=O)c2coc3ccc(O)c(CN(C)C)c23)c1	-	-	-	-	-	-
N/C(=N\OC(=O)c1ccccc1Br)c1cccc([N+](=O)[O-])c1	-	-	-	-	-	-
O=C(CSc1nc2ccc(Cl)cc2[nH]1)c1c[nH]c2ccccc12	-	-	-	-	-	12
COc1cccc(-c2cc(NC=O)c3ncc(-c4cccc(C(=O)N(C)C)c4)n3c2)c1	.	-	-	-	-	.
O=C(Nc1cccc(Cl)c1)c1csc([C@@H]2O[C@H](CO)[C@H](O)[C@H](O)[C@H]2O)n1	.	-	-	-	-	.
CC(N)c1csc(Nc2nncc3ccccc23)n1 (configuration not stated)	.	-	-	-	-	.
COC(=O)c1sccc1-n1cc2c(c1-c1ccccc1)c(=O)n(C)c(=O)n2C	.	-	-	-	-	.
